Published values of several laboratories.
Lines come from different studies, so protocols differ.
Read-out: cell growth or viability

Structure (SMILES)	cell line	technique	tested at	time	measurement	value
Cc1cc(C)cc(COc2cc3c(cc2OCc2cc(C)cc(C)c2)[C@H]2C[C@](O)(Cc4cn(CC56CC7CC(CC(C7)C5)C6)nn4)C[C@H](C)N2CC3)c1	ASPC1	MTT			IC50	0.516 µM
Cc1cc(Nc2ncc(Cl)c(Nc3ccccc3S(=O)(=O)C(C)C)n2)c(OC(C)C)cc1C1CCNCC1	KARPAS-299	MTT	0.55556 µg/mL	72 h	inhibition	73.4%
Cc1c(-c2cccc(C(F)(F)F)c2)sc2[nH]c(=O)n([C@H](C)c3cccc4ccccc34)c(=O)c12	HCC827		10 µM		inhibition	> 80%
CC(C)C[C@H](NC(=O)[C@H](Cc1ccccc1)NC(=O)c1cnccn1)B(O)O	RERF-LC-MS	ATP luminescence			IC50	0.02 µM
Cc1cc(C)cc(COc2cc3c(cc2OCc2cc(C)cc(C)c2)[C@H]2C[C@](O)(Cc4cn(CCOCCOCCOCCNC(=O)[C@@H](CC(C)C)NC(=O)[C@@H](O)[C@H](N)Cc5ccccc5)nn4)C[C@H](C)N2CC3)c1	ASPC1	MTT			IC50	0.63 µM
Cc1cn(CC(c2cn(C)c3ccccc23)c2cn(C)c3ccccc23)nn1	HaCaT	MTS	20 µM	24 h	inhibition	9.6%
CCCCc1nc(Cl)c(CO)n1Cc1ccc(-c2ccccc2-c2nn[nH]n2)cc1	WI-38	MTT		72 h	EC50	9 µM
C[C@@H](Oc1cc(-c2cnn(C3CCNCC3)c2)cnc1N)c1c(Cl)ccc(F)c1Cl	KARPAS-299	MTT	0.04 µg/mL	72 h	inhibition	58.8%
CC(C)=CCC[C@](C)(O)[C@H]1CC[C@]2(C)[C@@H]1[C@H](O)C[C@@H]1[C@@]3(C)CC[C@H](O[C@@H]4O[C@H](CO)[C@@H](O)[C@H](O)[C@H]4O[C@@H]4O[C@H](CO)[C@@H](O)[C@H](O)[C@H]4O)C(C)(C)[C@@H]3CC[C@]12C	NCI-H358	MTT		72 h	IC80	> 100 µM
Cc1cc(C)cc(COc2cc3c(cc2OCc2cc(C)cc(C)c2)[C@H]2C[C@](O)(Cc4cn(-c5ccccc5)nn4)C[C@H](C)N2CC3)c1	ASPC1	MTT			IC50	0.593 µM
COc1cc(-c2ccc(-c3ccc(C(=N)N)nc3)s2)cc(OC)c1OC	CAKI-1				GI50	1.59 µM
Cc1cc(C)cc(COc2cc3c(cc2OCc2cc(C)cc(C)c2)C2CC(O)(Cc4cn(CCCCCCNc5ccc6c(c5)C(=O)N(C5CCC(=O)NC5=O)C6=O)nn4)CC(C)N2CC3)c1 (stereo not drawn)	ASPC1	MTT			IC50	1.23 µM
N=C(N)c1ccc(OCCCCCOc2ccc(C(=N)N)cc2)cc1	HaCaT	MTS	20 µM	24 h	inhibition	11.2%
Cc1ccc(Cn2cc(C[C@@]3(O)C[C@@H]4c5cc(OCc6cc(C)cc(C)c6)c(OCc6cc(C)cc(C)c6)cc5CCN4[C@@H](C)C3)nn2)cc1	ASPC1	MTT			IC50	0.56 µM
COc1cc(Nc2nccc(-c3cnn4nc(OC)ccc34)n2)cc(C(F)(F)F)c1	RERF-LC-MS	ATP luminescence			IC50	0.59 µM
